Measured values taken from PubChem BioAssay AID652203 (Vanderbilt Specialized Chemistry Center, 2013).
The source made the active and inactive calls. The rule behind the calls is not given here.

Target: Metabotropic glutamate receptor 7 (Rattus norvegicus) (UniProt P35400)
Assay: mGlu7 modulation of L-AP4 calcium response, selectivity assay for mGlu5 silent allosteric modulator project, cell-based, rat, TRex293, Galpha15, Fluo4 calcium (AID 652203)
Conditions: rmGlu7+Galpha15 TRex293, L-AP4 calcium Fluo4 fold shift; at 10 µM
Outline: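 system = TRex293 cells expressing rat mGlu7 plus Galpha15 | technique = Fluo4 calcium fluorescence | read-out basis = shift in L-AP4 response caused by compound | buffer or medium = Probenecid-containing assay buffer at pH 7.4 | probe or stimulus = L-AP4 agonist, 9-point series from 3.9 µM to 1 mM | timing = compound added at 20 s, L-AP4 added at 80 s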

Chain of Metabotropic glutamate receptor 7 (Rattus norvegicus) (P35400 whole entry, looked up): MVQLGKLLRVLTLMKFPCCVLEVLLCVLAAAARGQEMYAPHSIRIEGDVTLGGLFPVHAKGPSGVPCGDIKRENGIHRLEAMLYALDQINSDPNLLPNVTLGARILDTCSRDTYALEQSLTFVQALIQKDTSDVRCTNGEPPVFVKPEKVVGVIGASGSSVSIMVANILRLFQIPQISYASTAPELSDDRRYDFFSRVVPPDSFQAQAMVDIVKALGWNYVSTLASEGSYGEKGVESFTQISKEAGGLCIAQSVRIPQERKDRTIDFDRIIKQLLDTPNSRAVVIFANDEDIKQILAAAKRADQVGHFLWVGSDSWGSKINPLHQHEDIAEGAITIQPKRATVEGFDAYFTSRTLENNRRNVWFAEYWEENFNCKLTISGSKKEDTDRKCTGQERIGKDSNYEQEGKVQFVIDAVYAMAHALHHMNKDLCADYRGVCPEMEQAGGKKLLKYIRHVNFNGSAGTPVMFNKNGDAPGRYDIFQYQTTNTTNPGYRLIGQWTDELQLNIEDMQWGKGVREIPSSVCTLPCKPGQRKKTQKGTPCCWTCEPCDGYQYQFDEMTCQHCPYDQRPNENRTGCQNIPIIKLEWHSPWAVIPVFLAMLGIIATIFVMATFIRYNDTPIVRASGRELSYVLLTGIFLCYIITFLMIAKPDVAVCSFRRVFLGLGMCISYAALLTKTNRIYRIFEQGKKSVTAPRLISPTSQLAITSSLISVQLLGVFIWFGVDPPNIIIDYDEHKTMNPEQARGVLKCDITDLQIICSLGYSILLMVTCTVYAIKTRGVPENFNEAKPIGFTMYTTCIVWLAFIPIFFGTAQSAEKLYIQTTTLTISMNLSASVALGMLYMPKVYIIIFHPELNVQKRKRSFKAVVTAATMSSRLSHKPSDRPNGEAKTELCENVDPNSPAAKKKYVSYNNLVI

- fold shift of L-AP4 EC50: 0.696 (inactive)
Compound: O=C(c1ccc(C#Cc2cccc(F)c2)cn1)N1CC2CC2C1 (stereo unspecified)
